The source of these data is ChEMBL document CHEMBL1255211, “Novel azulene-based derivatives as potent multi-receptor tyrosine kinase inhibitors” (Bioorg Med Chem Lett, 2010).

Data set [1] addresses T1, Receptor-type tyrosine-protein kinase FLT3 (Homo sapiens, UniProt P36888).
T1 sequence (P36888 whole entry): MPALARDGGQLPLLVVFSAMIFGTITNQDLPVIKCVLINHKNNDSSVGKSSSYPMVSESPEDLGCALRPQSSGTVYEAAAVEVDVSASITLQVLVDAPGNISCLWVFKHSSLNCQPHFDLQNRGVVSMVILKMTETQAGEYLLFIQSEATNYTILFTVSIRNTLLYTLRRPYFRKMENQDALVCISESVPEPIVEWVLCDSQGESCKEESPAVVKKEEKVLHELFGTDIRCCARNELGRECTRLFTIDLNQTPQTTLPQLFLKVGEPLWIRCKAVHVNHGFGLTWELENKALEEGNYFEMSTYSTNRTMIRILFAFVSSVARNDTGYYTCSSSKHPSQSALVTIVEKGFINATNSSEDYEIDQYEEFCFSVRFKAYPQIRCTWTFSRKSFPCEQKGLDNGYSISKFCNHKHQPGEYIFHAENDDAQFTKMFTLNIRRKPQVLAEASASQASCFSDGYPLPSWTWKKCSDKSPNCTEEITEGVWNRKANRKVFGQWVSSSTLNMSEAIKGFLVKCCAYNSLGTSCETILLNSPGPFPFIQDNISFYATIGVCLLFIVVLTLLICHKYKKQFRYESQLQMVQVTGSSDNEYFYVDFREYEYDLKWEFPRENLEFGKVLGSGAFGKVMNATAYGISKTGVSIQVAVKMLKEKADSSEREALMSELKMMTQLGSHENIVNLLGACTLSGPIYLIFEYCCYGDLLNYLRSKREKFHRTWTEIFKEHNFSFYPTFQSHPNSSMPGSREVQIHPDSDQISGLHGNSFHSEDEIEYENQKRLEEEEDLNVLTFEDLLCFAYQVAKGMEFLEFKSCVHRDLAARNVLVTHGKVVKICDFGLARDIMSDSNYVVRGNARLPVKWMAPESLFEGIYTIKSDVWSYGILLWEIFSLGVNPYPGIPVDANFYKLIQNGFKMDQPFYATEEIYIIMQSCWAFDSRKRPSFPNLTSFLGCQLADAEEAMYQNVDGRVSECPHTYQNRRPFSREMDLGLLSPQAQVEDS
Nature of the data set: Inhibition of FLT3 by time resolved fluorescence method.

Data set [2] can be described thus: Oral bioavailability in Sprague-Dawley rat. The note with it: in vivo. The class given is ADME, organism-based. In short, it runs like this:
(§1)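 Overnight-fasted male SD rats got a single intravenous or oral dose, n = 3 per route. Vehicle was 10% N-methyl-2-pyrrolidone, 20% cremophor EL, 70% phosphate-buffered saline. Plasma was prepared from blood by centrifugation, stored at -80 °C and assayed by LC/MS/MS. Parameters came from noncompartmental analysis and are means of three animals.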

For data set [3], the target named is Receptor-type tyrosine-protein kinase FLT3 (Homo sapiens, UniProt P36888, ITD). Nature of the data set: Inhibition of FLT3-ITD autophosphorylation in human MV4-11 cells by Western blot analysis. In kind it is cell-based. In short, it runs like this:
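Cells were plated at 2-5 × 10⁵ per well and stimulated with the receptor ligand: SCF for c-Kit, VEGF-162 for KDR, FL for FLT-3. Blots were probed with anti-phosphotyrosine PY99 and reprobed with antibodies to c-Kit, KDR or FLT-3.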
A general note: In western blotting, separated proteins are transferred to a membrane and probed.

Data set [4] can be described thus: AUC in iv dosed Sprague-Dawley rat. In kind it is ADME, organism-based. The note with it: plasma. In short, it runs like this:
as §1

Data set [5] has as its target Vascular endothelial growth factor receptor 2 (Homo sapiens, UniProt P35968). Nature of the data set: Inhibition of KDR autophosphorylation in HUVEC by Western blot analysis. In kind it is cell-based.
Data set [6] has as its system Rattus norvegicus. As to the kind of experiment: Elimination half life in iv dosed Sprague-Dawley rat. The note with it: in vivo. The class given is ADME, organism-based. In short, it runs like this: as §1
Data set [7] is described as follows: Tmax in po dosed Sprague-Dawley rat. The class given is ADME, organism-based. To be noted: in vivo. In short, it runs like this: as §1
Data set [8] can be described thus: AUC in po dosed Sprague-Dawley rat. The note with it: plasma. In kind it is ADME, organism-based. In short, it runs like this: as §1
The target of data set [9] is Mast/stem cell growth factor receptor Kit (Homo sapiens, UniProt P10721). Nature of the data set: Inhibition of c-Kit autophosphorylation in human Kasumi-1 cells by Western blot analysis. The class given is cell-based.
A short description of data set [10]: Cmax in po dosed Sprague-Dawley rat. In kind it is ADME, organism-based. Further details: route oral. The note with it: in vivo. In short, it runs like this: as §1
Data set [11] concerns MV4-11. Nature of the data set: Cytotoxicity against human MV4-11 cells by MTT assay.
Data set [12] concerns the target T1, Receptor-type tyrosine-protein kinase FLT3. Nature of the data set: Inhibition of FLT3 autophosphorylation in human RS4-11 cells by Western blot analysis. The class given is cell-based.
In data set [13] the test system is MV4-11. As to the kind of experiment: Antitumor activity against human MV4-11 cells xenografted in BALB/c mouse assessed as inhibition of tumor growth at 50 mg/kg, po bid for 14 days measured on day 30. In kind it is functional. Put shortly: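 Female BALB/c nude mice, 6-8 weeks old, were implanted s.c. in the right flank with 1 × 10⁷ MV4-11 cells. Dosing began at tumor size 200-300 mm³, with four mice per group randomized. Treatment was 50 mg/kg oral gavage b.i.d. for 14 days (day 16 to 29) in 10% NMP/20% Cremophor EL/70% saline vehicle. Calipers gave tumor volume = 0.5 × length × width².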

In data set [14] the test system is Rattus norvegicus. As to the kind of experiment: Volume of distribution at steady state in iv dosed Sprague-Dawley rat. In kind it is ADME, organism-based. The note with it: in vivo. In short, it runs like this:
as §1

Data set [15] deals with Platelet-derived growth factor receptor beta (Homo sapiens, UniProt P09619). Nature of the data set: Inhibition of PDGFRbeta autophosphorylation by cell based Western blot analysis.
Platelet-derived growth factor receptor beta, sequence (P09619 whole entry): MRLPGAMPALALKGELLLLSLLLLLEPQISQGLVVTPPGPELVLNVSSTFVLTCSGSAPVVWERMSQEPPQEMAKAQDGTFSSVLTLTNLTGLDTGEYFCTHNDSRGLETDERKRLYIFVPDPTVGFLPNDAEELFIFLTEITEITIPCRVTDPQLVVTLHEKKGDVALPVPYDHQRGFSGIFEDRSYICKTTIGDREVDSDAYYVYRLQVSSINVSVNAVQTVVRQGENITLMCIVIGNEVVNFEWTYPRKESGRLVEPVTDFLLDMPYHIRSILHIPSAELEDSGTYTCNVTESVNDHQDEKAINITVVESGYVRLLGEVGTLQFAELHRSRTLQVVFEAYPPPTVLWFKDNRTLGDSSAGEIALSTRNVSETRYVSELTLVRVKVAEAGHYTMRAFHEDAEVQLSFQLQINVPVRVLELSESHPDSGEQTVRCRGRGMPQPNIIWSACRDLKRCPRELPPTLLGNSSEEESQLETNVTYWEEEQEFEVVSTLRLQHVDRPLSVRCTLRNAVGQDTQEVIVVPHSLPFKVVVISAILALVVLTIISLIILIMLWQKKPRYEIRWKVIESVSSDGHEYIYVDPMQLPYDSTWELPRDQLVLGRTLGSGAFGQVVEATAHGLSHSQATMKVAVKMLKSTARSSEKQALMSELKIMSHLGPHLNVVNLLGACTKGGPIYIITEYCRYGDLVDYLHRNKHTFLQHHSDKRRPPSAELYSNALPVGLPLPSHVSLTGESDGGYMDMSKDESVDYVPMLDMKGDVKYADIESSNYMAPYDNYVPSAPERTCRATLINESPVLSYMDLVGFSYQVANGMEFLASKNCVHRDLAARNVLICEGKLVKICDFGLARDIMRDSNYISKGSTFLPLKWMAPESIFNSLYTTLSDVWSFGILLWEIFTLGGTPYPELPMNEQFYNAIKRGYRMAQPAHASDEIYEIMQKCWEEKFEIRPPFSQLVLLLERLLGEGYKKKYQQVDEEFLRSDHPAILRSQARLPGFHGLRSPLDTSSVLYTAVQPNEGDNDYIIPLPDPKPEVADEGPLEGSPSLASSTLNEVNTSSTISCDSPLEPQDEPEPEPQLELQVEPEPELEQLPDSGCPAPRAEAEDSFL

Vascular endothelial growth factor receptor 2, sequence (P35968 whole entry): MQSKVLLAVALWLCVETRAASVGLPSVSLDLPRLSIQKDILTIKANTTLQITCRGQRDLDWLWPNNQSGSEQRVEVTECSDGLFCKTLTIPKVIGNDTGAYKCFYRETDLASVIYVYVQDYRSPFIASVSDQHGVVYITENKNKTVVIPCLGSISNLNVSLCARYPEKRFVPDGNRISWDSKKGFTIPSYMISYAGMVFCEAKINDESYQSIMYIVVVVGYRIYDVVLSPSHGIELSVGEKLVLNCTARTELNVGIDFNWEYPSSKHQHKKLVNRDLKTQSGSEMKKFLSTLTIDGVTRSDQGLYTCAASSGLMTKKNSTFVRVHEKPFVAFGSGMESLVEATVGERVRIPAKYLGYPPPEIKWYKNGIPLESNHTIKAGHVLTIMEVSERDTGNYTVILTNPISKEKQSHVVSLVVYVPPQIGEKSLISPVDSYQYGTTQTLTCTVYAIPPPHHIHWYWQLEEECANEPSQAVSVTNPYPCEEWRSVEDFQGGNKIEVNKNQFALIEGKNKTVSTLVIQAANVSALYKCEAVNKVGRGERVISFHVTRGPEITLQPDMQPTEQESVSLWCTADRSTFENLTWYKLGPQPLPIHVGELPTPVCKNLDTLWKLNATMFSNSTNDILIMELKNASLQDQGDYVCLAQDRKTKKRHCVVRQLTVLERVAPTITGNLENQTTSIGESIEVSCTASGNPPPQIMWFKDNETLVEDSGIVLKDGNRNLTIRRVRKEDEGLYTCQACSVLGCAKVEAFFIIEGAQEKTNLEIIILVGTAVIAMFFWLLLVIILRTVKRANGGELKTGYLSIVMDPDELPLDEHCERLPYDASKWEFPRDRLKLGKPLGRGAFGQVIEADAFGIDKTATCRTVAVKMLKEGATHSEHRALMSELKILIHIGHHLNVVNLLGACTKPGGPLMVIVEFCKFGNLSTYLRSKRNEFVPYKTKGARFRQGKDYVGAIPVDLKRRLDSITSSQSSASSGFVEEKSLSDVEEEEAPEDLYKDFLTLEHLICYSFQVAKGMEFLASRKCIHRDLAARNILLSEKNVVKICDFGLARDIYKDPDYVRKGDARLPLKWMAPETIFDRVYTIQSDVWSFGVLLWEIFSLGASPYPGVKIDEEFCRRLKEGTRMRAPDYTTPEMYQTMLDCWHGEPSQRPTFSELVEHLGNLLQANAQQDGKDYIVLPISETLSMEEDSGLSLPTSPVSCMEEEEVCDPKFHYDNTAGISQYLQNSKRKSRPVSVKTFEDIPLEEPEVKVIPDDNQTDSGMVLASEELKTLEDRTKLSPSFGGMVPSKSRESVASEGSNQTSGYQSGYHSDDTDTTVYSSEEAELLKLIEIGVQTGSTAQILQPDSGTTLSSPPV
Mast/stem cell growth factor receptor Kit, sequence (P10721 whole entry): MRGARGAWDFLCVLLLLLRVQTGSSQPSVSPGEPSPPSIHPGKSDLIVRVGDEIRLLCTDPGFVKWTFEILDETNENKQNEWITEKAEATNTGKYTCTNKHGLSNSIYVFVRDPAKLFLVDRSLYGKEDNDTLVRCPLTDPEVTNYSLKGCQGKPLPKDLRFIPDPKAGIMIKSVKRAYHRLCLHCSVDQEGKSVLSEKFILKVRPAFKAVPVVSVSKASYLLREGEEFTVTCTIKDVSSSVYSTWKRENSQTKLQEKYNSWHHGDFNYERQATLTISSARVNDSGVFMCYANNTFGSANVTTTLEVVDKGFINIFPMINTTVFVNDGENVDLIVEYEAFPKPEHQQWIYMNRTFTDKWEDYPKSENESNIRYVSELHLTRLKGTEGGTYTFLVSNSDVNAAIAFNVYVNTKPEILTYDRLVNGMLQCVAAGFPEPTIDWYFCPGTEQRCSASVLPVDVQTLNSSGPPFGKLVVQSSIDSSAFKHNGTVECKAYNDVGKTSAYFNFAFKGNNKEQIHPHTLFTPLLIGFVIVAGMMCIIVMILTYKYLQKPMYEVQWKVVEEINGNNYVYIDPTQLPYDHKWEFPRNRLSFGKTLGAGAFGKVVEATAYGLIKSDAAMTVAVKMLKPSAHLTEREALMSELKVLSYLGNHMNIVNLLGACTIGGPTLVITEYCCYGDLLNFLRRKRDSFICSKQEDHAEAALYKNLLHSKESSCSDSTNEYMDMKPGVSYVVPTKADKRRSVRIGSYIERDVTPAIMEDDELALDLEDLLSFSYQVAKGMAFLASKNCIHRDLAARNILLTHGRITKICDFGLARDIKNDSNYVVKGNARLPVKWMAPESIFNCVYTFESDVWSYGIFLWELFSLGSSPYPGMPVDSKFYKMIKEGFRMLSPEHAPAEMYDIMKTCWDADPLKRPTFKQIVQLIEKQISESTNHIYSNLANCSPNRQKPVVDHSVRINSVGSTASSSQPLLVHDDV

Compound `CCN(CC)CCCOc1ccccc2c(/C=C3\C(=O)Nc4ccc(F)cc43)cc(C)c1-2` registered an IC50 in [1] of 39 nM.

Regarding `Cc1cc(/C=C2\C(=O)Nc3ncc(Br)cc32)c2ccccc(OCCCN3CCOCC3)c1-2`, in data set [1], the IC50 amounted to 86 nM. Compared with the last compound, the IC50 is about 2.2-fold higher.

Consider `O=C1Nc2ccc(Br)cc2/C1=C/c1ccc2cccccc1-2`, for which, in data set [1], the IC50 is over 1000 nM.

Regarding `CCN(CC)CCCOc1ccccc2c(/C=C3\C(=O)Nc4ccc(F)c(F)c43)cc(C)c1-2`, in data set [1], half-maximal inhibition (IC50) required 14 nM.

Take `O=C1Nc2ccc(F)cc2/C1=C/c1ccc2cccccc1-2`: the IC50 in data set [1] was over 1000 nM.

For `Cc1cc(/C=C2\C(=O)Nc3ccc(F)c(F)c32)c2ccccc(OCCCN(C)C)c1-2`, the midpoint of inhibition in [1], the IC50, lay at 5 nM.

`Cc1cc(/C=C2\C(=O)Nc3ccc(F)cc32)c2cccccc1-2`: the IC50 in data set [1] was found to be 128 nM.

In data set [1], `CN(C)S(=O)(=O)c1ccc2c(c1)/C(=C/c1ccc3cccccc1-3)C(=O)N2` gave an IC50 of over 1000 nM.

Compound `Cc1cc(C=C2C(=O)Nc3ccc(F)cc32)c2ccccc(OCCN3CCC[C@H]3CO)c1-2` (mixture of isomers) came in with a bioavailability in data set [2] of 22.8%. In addition, the IC50 in data set [3] was found to be 67 nM; in [5], 186 nM; in data set [1], 98 nM; in data set [9], 44 nM; with MV4-11 [11], 87 nM; in [12], 70 nM. The same compound gave an IC50 in data set [15] of 28 nM. The AUC in data set [4] came out at 1410 ng·h/mL; in data set [8] it was 3220 ng·h/mL. In the data set on Rattus norvegicus [6], the t1/2 is 1.8 h. Further, the time of peak concentration (Tmax) in data set [7] stood at 2 h. Besides, the Cmax in [10] stood at 566 ng/mL. Further, the inhibition in vivo at 50 mg/kg in the data set with MV4-11 [13] was 99%. In the data set with Rattus norvegicus [14], this compound came in with a Vss/F of 1.2324 L/kg.

In the case of `Cc1cc(/C=C2\C(=O)Nc3ccc(F)c(F)c32)c2ccccc(OCCCN3CCCCC3)c1-2`, the IC50 in [1] worked out at 17 nM. This counts as double-digit nanomolar.

In data set [1], `Cc1cc(/C=C2/C(=O)Nc3cc(F)ccc32)c2ccccc(OCCCN(C)C)c1-2` displayed an IC50 of 742 nM.

Regarding `Cc1ccc2c(c1)/C(=C/c1ccc3cccccc1-3)C(=O)N2`, the IC50 in data set [1] is over 1000 nM.

The compound `Cc1cc(/C=C2\C(=O)Nc3ccc(F)c(F)c32)c2ccccc(OCCCN3CCOCC3)c1-2` had an IC50 in data set [1] of 12 nM.

Take `Cc1cc(/C=C2\C(=O)Nc3ncccc32)c2ccccc(OCCCN(C)C)c1-2`: the IC50 in [1] came out at 1460 nM.

`Cc1cc(/C=C2\C(=O)Nc3ccccc32)c2cccccc1-2`: in data set [1], the half-inhibitory concentration (IC50) was over 1000 nM.

In [1], `Cc1cc(/C=C2\C(=O)Nc3ccc(F)cc32)c2ccccc(OCCN3CCC(N(C)C)CC3)c1-2` yielded a concentration for half-maximal inhibition (IC50) of 18 nM.

The compound `Cc1cc(/C=C2/C(=O)Nc3ccc(F)cc32)c2ccccc(OCCCN(C)C)c1-2` yielded an IC50 in data set [1] of 25 nM.

As for `O=C1Nc2ccc(F)cc2/C1=C/c1cc(F)c2cccccc1-2`, the IC50 in data set [1] stood at 23 nM.

Turning to `Cc1cc(/C=C2\C(=O)Nc3ncc(F)cc32)c2ccccc(OCCCN3CCOCC3)c1-2`, the concentration for half-maximal inhibition (IC50) in data set [1] turned out to be 90 nM.

As to `O=C1Nc2ccc(Br)cc2/C1=C\c1ccc2cccccc1-2`, the IC50 in data set [1] is over 1000 nM.

In the case of `Cc1cc(/C=C2\C(=O)Nc3ccc(F)cc32)c2ccccc(OCCN3CCOCC3)c1-2`, half-maximal inhibition in data set [1] (IC50) required 19 nM.

As for `Cc1cc(/C=C2/C(=O)Nc3ccc(F)cc32)c2cccccc1-2`, in data set [1], the IC50 turned out to be 60 nM.

As for `O=C1Nc2ccccc2C1=Cc1ccc2cccccc1-2`, 470 nM corresponded to half-maximal inhibition in data set [1] (IC50).

As to `Cc1cc(/C=C2\C(=O)Nc3ccc(F)cc32)c2ccccc(OCCCN(C)C)c1-2`, in data set [1], the IC50 is 12 nM.

In the case of `CCN(CC)CCCOc1ccccc2c(/C=C3/C(=O)Nc4ccc(F)cc43)cc(C)c1-2`, it took 30 nM to reach half-maximal inhibition in [1] (IC50).

For `Cc1cc(/C=C2/C(=O)Nc3c(F)cccc32)c2ccccc(OCCCN(C)C)c1-2`, the IC50 in data set [1] came out at 177 nM.

Regarding `Cc1cc(/C=C2/C(=O)Nc3ccccc32)c2cccccc1-2`, the IC50 in [1] is over 1000 nM.

On to `Cc1cc(/C=C2\C(=O)Nc3ccc(F)cc32)c2ccccc(OCCCN3CCOCC3)c1-2`, for which, in data set [1], half-maximal inhibition (IC50) required 224 nM. In other words, the sub-micromolar range.

Broadly, the IC50 is the concentration at which inhibition is half-maximal. High values mean lower potency, low ones higher potency. Broadly, the bioavailability is the share of a dose that reaches the circulation, judged against a reference dose that is usually intravenous. Higher therefore signals much systemic uptake. In general, AUC refers to the area under the concentration-time curve, a measure of exposure. A lower AUC goes with low exposure. What is called Tmax is the time at which the peak concentration occurs. In general, Cmax refers to the peak of the concentration-time curve. As usually defined, the inhibition in vivo is the relative decrease from the control value, in per cent.
